ChEMBL document CHEMBL3856196, “3-(Benzodioxan-2-ylmethoxy)-2,6-difluorobenzamides bearing hydrophobic substituents at the 7-position of the benzodioxane nucleus potently inhibit methicillin-resistant Sa and Mtb cell division” (Eur J Med Chem, 2016)
In brackets after ≈: the same amount, converted by molar mass. Activity calls are given as the source filed them. The calls are words filed in the database; no cut-off is given here.

Experiments:
[1] = Cytotoxicity against human MRC5 cells assessed as reduction in cell viability after 24 hrs by MTT assay; assay type: toxicity, cell-based; settings: mrc5, 24 h
Outline: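 MRC-5 lung fibroblasts (DMEM, 10% heat-inactivated calf serum, 37 °C, 5% CO₂) at 10⁴ cells/well were exposed 24 h to twofold serial dilutions in DMEM. Then 1 mg/ml MTT in serum-free DMEM for 3 h, DMSO solubilisation, A570. Cytotoxicity % = 100 − (sample OD/untreated OD) × 100; TD₅₀/TD₉₀ are concentrations cutting viability 50/90%.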

Staphylococcus aureus [2] = assay: Antibacterial activity against […] Staphylococcus aureus ATCC 29213 after 16 hrs by spectrophotometric analysis; assay type: functional; settings: ATCC 29213, 16 h
[3] = Therapeutic index, ratio of TD90 for human MRC5 cells to MBC for […] Staphylococcus aureus ATCC 29213; assay type: cell-based; settings: read-out: TI
Outline: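 Ratio of TD₉₀ (MTT assay on MRC-5, 24 h exposure) to MBC against MRSA ATCC 29213 (LB tube assay, wash-out and overnight regrowth by OD600).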

[4] = molecular target: T1, Cell division protein FtsZ (Staphylococcus aureus) (UniProt P0A031); assay: Inhibition of Staphylococcus aureus FtsZ assessed as cellular desegregation at 0.5 ug/ml after overnight incubation by phase-contrast light microscopic analysis
T1 sequence (whole entry): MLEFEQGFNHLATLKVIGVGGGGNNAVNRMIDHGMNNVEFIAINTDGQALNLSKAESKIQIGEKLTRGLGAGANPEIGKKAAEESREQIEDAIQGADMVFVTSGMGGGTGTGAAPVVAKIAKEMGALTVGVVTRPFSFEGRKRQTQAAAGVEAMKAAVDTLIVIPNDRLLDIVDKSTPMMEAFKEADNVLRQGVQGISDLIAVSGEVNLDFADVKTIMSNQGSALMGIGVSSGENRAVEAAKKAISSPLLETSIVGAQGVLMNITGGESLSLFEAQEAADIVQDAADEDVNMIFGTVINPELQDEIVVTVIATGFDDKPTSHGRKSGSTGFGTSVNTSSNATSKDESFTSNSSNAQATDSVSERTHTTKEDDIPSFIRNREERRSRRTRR
Outline: (§1)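 S. aureus grown overnight with compound at levels starting from the previously determined MIC. Untreated cultures served as negative control. Examined by phase-contrast microscopy at 630×.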

[5] = molecular target: T1, Cell division protein FtsZ (Staphylococcus aureus); assay: Inhibition of Staphylococcus aureus FtsZ assessed as increase in cell volume at 0.5 ug/ml after overnight incubation by phase-contrast light microscopic analysis; outline: as §1
[6] = molecular target: T1, Cell division protein FtsZ (Staphylococcus aureus); assay: Inhibition of Staphylococcus aureus FtsZ assessed as bacterial swelling at 0.5 ug/ml after overnight incubation by phase-contrast light microscopic analysis; outline: as §1
[7] = molecular target: T1, Cell division protein FtsZ (Staphylococcus aureus); assay: Inhibition of Staphylococcus aureus FtsZ assessed as increase in cell volume at 1 ug/ml after overnight incubation by phase-contrast light microscopic analysis; outline: as §1
[8] = molecular target: T1, Cell division protein FtsZ (Staphylococcus aureus); assay: Inhibition of Staphylococcus aureus FtsZ assessed as cellular desegregation at 1 ug/ml after overnight incubation by phase-contrast light microscopic analysis; outline: as §1
[9] = molecular target: T1, Cell division protein FtsZ (Staphylococcus aureus); assay: Inhibition of Staphylococcus aureus FtsZ assessed as cellular desegregation at 1 ug/ml after 16 hrs by transmission electron microscopic analysis
Outline: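 S. aureus at 10⁹ cells/ml grown 16 h at 37 °C with compound, untreated control included. Cells were pelleted at 3100 × g for 5 min, fixed in 2.5% glutaraldehyde in 0.1 M Na cacodylate pH 7.4 for 1 h at 4 °C, post-fixed in 1% OsO₄ for 1 h at 4 °C, and examined by TEM for septum and ultrastructure.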

[10] = molecular target: T1, Cell division protein FtsZ (Staphylococcus aureus); assay: Inhibition of Staphylococcus aureus FtsZ assessed as bacterial swelling at 1 ug/ml after overnight incubation by phase-contrast light microscopic analysis; outline: as §1
[11] = test system: Mycobacterium tuberculosis; assay: Antitubercular activity against Mycobacterium tuberculosis H37Rv by Alamar blue assay; assay type: functional
Outline: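 M. tuberculosis in 7H9 medium with ADC and 0.05% Tween 80; MIC by microplate Alamar Blue assay.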

Enterococcus faecalis [12] = assay: Antibacterial activity against vancomycin-susceptible Enterococcus faecalis clinical isolates after 24 hrs by CLSI […] broth microdilution method; assay type: functional
Outline: (§2)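 CLSI broth microdilution on clinical isolates. Log-phase bacteria in saline at 1–2 × 10⁵ CFU/mL were mixed with compounds diluted in LB, final 0.097–100 μg/mL, for 24 h at 37 °C. MIC is the lowest concentration with total growth inhibition. For MBC, clear wells were plated on sheep-blood agar for 18 h; >99.9% kill versus untreated control. Triplicate.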

Staphylococcus aureus [13] = assay: Antibacterial activity against Staphylococcus aureus; assay type: functional
Staphylococcus aureus [14] = assay: Antibacterial activity against methicillin-resistant Staphylococcus aureus clinical isolates after 24 hrs by CLSI […] broth microdilution method; assay type: functional; outline: as §2
Enterococcus faecalis [15] = assay: Antibacterial activity against vancomycin-resistant Enterococcus faecalis clinical isolates after 24 hrs by CLSI […] broth microdilution method; assay type: functional; outline: as §2
Staphylococcus aureus [16] = assay: Antibacterial activity against methicillin-susceptible Staphylococcus aureus clinical isolates after 24 hrs by CLSI […] broth microdilution method; assay type: functional; outline: as §2

C#Cc1ccc2c(c1)OC(COc1ccc(F)c(C(N)=O)c1F)CO2 (stereo not drawn)
TD90 [1]: 400 µg/mL
MBC (Staphylococcus aureus [2]): 0.625 µg/mL (≈ 1.81 µM)
MIC (Staphylococcus aureus [2]): 0.313 µg/mL (≈ 0.906 µM)
selectivity ratio [3]: 640
inhibition [4]: Active
inhibition [5]: Active
inhibition [6]: Active

N#Cc1ccc2c(c1)OC(COc1ccc(F)c(C(N)=O)c1F)CO2 (stereo not drawn)
MBC (Staphylococcus aureus [2]): 2.5 µg/mL (≈ 7.22 µM)
MIC (Staphylococcus aureus [2]): 1.25 µg/mL (≈ 3.61 µM)

COC(=O)c1ccc2c(c1)OC(COc1ccc(F)c(C(N)=O)c1F)CO2 (stereo not drawn)
TD90 [1]: > 1280 µg/mL
MBC (Staphylococcus aureus [2]): 0.625 µg/mL (≈ 1.65 µM)
MIC (Staphylococcus aureus [2]): 0.625 µg/mL (≈ 1.65 µM)
selectivity ratio [3]: > 1280
inhibition [7]: Active
inhibition [8]: Active
inhibition [9]: Active
inhibition [10]: Active

NC(=O)c1c(F)ccc(OCC2COc3ccc(C(F)(F)F)cc3O2)c1F (stereo not drawn)
MBC (Staphylococcus aureus [2]): 2.5 µg/mL (≈ 6.42 µM)
MIC (Staphylococcus aureus [2]): 2.5 µg/mL (≈ 6.42 µM)

NC(=O)c1c(F)ccc(OCC2COc3ccccc3O2)c1F (stereo not drawn)
MIC [11]: 16 µg/mL (≈ 49.8 µM)
MIC90 (Enterococcus faecalis [12]): 25 µg/mL (≈ 77.8 µM)
MBC (Enterococcus faecalis [12]; read-out: MBC99.9): 50 µg/mL (≈ 156 µM)
MIC (Staphylococcus aureus [13]): 5 µg/mL (≈ 15.6 µM)
MIC90 (Staphylococcus aureus [14]): 3.12 µg/mL (≈ 9.71 µM)
MBC (Staphylococcus aureus [14]; read-out: MBC99.9): 6.25 µg/mL (≈ 19.5 µM)
MIC90 (Enterococcus faecalis [15]): 25 µg/mL (≈ 77.8 µM)
MBC (Enterococcus faecalis [15]; read-out: MBC99.9): 50 µg/mL (≈ 156 µM)
MIC90 (Staphylococcus aureus [16]): 3.12 µg/mL (≈ 9.71 µM)
MBC (Staphylococcus aureus [16]; read-out: MBC99.9): 12.5 µg/mL (≈ 38.9 µM)

NC(=O)c1c(F)ccc(OCC2COc3ccc(N)cc3O2)c1F (stereo not drawn)
MBC (Staphylococcus aureus [2]): 100 µg/mL (≈ 297 µM)
MIC (Staphylococcus aureus [2]): 100 µg/mL (≈ 297 µM)

NC(=O)c1c(F)ccc(OCC2COc3ccc(F)cc3O2)c1F (stereo not drawn)
MBC (Staphylococcus aureus [2]): 2.5 µg/mL (≈ 7.37 µM)
MIC (Staphylococcus aureus [2]): 2.5 µg/mL (≈ 7.37 µM)

NC(=O)c1ccc2c(c1)OC(COc1ccc(F)c(C(N)=O)c1F)CO2 (stereo not drawn)
MIC (Staphylococcus aureus [2]): > 100 µg/mL

CCCCNC(=O)c1ccc2c(c1)OC(COc1ccc(F)c(C(N)=O)c1F)CO2 (stereo not drawn)
MIC (Staphylococcus aureus [2]): > 100 µg/mL

NC(=O)c1c(F)ccc(OCC2COc3ccccc3C2)c1F (stereo not drawn)
MBC (Staphylococcus aureus [2]): 100 µg/mL (≈ 313 µM)
MIC (Staphylococcus aureus [2]): 100 µg/mL (≈ 313 µM)

NC(=O)c1c(F)ccc(OC(CO)COc2ccccc2)c1F (stereo not drawn)
MIC (Staphylococcus aureus [2]): > 100 µg/mL
